# Assay results published in ChEMBL document CHEMBL5661984, “Allosteric ligands for the pharmacologically dark receptors GPR68 and GPR65” (Nature, 2015).
# Calls of active or inactive are those of the source.
# Experiments:
# [1] = biological target: T1, G-protein coupled receptor 68 (Homo sapiens, UniProt Q15743); assay: Positive allosteric modulator activity at GPR68 expressed in human HEK293T cells assessed as proton-mediated calcium release at 10 uM incubated for 10 mins by Fluo-4 Direct calcium dye based FLIPR assay (reference value: 1.30 %); assay type: functional, cell-based
# [2] = Positive allosteric modulator activity at GPR68 E160K mutant transfected in human HEK293T cells assessed as proton-mediated calcium release at 10 uM incubated for 10 mins by Fluo-4 Direct calcium dye based FLIPR assay (reference value: 1.38 +/- 0.01 %); settings: HEK-293T, condition central nervous system disease
# [3] = Positive allosteric modulator activity at GPR68 E160Q mutant transfected in human HEK293T cells assessed as proton-mediated calcium release at 10 uM incubated for 10 mins by Fluo-4 Direct calcium dye based FLIPR assay (reference value: 1.25 +/- 0.01 %); settings: HEK-293T, condition central nervous system disease
# [4] = Positive allosteric modulator activity at GPR68 R189L mutant transfected in human HEK293T cells assessed as proton-mediated calcium release at 10 uM incubated for 10 mins by Fluo-4 Direct calcium dye based FLIPR assay (reference value: 1.42 +/- 0.01 %); settings: HEK-293T, condition central nervous system disease
# [5] = Positive allosteric modulator activity at GPR68 R189M mutant transfected in human HEK293T cells assessed as proton-mediated calcium release at 10 uM incubated for 10 mins by Fluo-4 Direct calcium dye based FLIPR assay (reference value: 1.43 +/- 0.01 %); settings: HEK-293T, condition central nervous system disease
# [6] = Positive allosteric modulator activity at GPR68 H269F mutant transfected in human HEK293T cells assessed as proton-mediated calcium release at 10 uM incubated for 10 mins by Fluo-4 Direct calcium dye based FLIPR assay (reference value: 1.57 +/- 0.01 %); settings: HEK-293T, condition central nervous system disease
# [7] = Positive allosteric modulator activity at GPR68 E160K mutant transfected in human HEK293T cells assessed as proton-mediated calcium release at 10 uM incubated for 10 mins by Fluo-4 Direct calcium dye based FLIPR assay (reference value: 6.79 +/- 0.02); assay type: cell-based; settings: HEK-293T
# [8] = Positive allosteric modulator activity at GPR68 E160Q mutant transfected in human HEK293T cells assessed as proton-mediated calcium release at 10 uM incubated for 10 mins by Fluo-4 Direct calcium dye based FLIPR assay (reference value: 6.86 +/- 0.04); assay type: cell-based; settings: HEK-293T
# [9] = Positive allosteric modulator activity at GPR68 R189L mutant transfected in human HEK293T cells assessed as proton-mediated calcium release at 10 uM incubated for 10 mins by Fluo-4 Direct calcium dye based FLIPR assay (reference value: 6.85 +/- 0.02); assay type: cell-based; settings: HEK-293T
# [10] = Positive allosteric modulator activity at GPR68 R189M mutant transfected in human HEK293T cells assessed as proton-mediated calcium release at 10 uM incubated for 10 mins by Fluo-4 Direct calcium dye based FLIPR assay (reference value: 6.77 +/- 0.01); assay type: cell-based; settings: HEK-293T
# [11] = Positive allosteric modulator activity at GPR68 H269F mutant transfected in human HEK293T cells assessed as proton-mediated calcium release at 10 uM incubated for 10 mins by Fluo-4 Direct calcium dye based FLIPR assay (reference value: 6.44 +/- 0.02); assay type: cell-based; settings: HEK-293T
# [12] = biological target: T1, G-protein coupled receptor 68; assay: Positive allosteric modulator activity at GPR68 expressed in human HEK293T cells assessed as cAMP production in presence of H+ proton by Split-luciferase based luminescence counter analysis (reference value: 26.4 to 43.8 %); assay type: functional, cell-based; settings: filed as positive allosteric modulator
# Method in brief: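 Proton concentration-response of GPR68 (wild type or E160A/K/Q, R189L/M, H269F mutants) in transiently transfected HEK293-T cells. Read-out: GloSensor cAMP, with luciferin loading 90 min at 37°C at pH 8.4. Run with and without increasing modulator concentrations; 20 min at room temperature before luminescence. Proton KA fixed to the proton EC50 without modulator. KB, τA, α, β fitted globally with an operational allosteric model. n=4.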
# [13] = biological target: T1, G-protein coupled receptor 68; assay: Positive allosteric modulator activity at GPR68 expressed in human HEK293T cells assessed as cAMP production in presence of H+ proton by Split-luciferase based luminescence counter analysis (reference value: 6.53 to 6.72); assay type: functional, cell-based
# [14] = biological target: T1, G-protein coupled receptor 68; assay: Positive allosteric modulator activity at GPR68 expressed in human HEK293T cells assessed as proton-mediated phosphatidylinositol hydrolysis on pH 8.4 at 10 uM incubated for 20 mins by TriLuxMicroBeta counter analysis; assay type: functional, cell-based
# Method in brief: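 GPR68-transfected HEK293-T cells labeled overnight with 3H-inositol (1 μCi/well) in inositol-free DMEM with 5% dialyzed FBS. Treated for 20 min at pH 8.4 in HBSS with 10 mM HEPES, 10 mM MES and 20 mM LiCl, compound at 10 μM. Extracted with 50 mM ice-cold formic acid, 30 min at 4°C. Captured on YSi beads and counted (cpm/well). n=3. 4-parameter logistic fit.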
# [15] = biological target: C-X-C chemokine receptor type 4 (Homo sapiens) (UniProt P61073); assay: Agonist activity against CXCR4 receptor (unknown origin) transfected in human HEK293T cells at 10 uM incubated for 15 mins in presence of CXCL12 by luminescence counter analysis; assay type: functional, cell-based
# Method in brief: (§1)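 HEK293-T cells transiently transfected with CXCR4 and the GloSensor cAMP reporter, plated in DMEM with 1% dialyzed FBS. Test compound at 10 μM in 20 mM HEPES/HBSS, pH 7.4, 15 min at room temperature. Agonist mode: luciferin (4 mM final) plus 200 nM isoproterenol added, 20 min. Antagonist mode: compound 10 min, then reference agonist at EC80 for 10 min, then luciferin/isoproterenol. Luminescence read. CXCL12 (1 or 3 μM) is the agonist control and AMD3100 (10 μM) the antagonist control. n=2.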
# [16] = biological target: C-X-C chemokine receptor type 4 (Homo sapiens) (UniProt P61073); assay: Antagonist activity against CXCR4 receptor (unknown origin) transfected in human HEK293T cells at 10 uM incubated for 15 mins in presence of AMD3100 by luminescence counter analysis; assay type: functional, cell-based; method in brief: as §1
# [17] = Toxicity in C57BL/6 mouse assessed as improvement in learning and spatial memory at 10 mg/kg administered for 30 mins by hidden platform test; assay type: organism-based; settings: in vivo, 0.5 h
# [18] = Toxicity in C57BL/6 mouse assessed as improvement in contextual memory at 10 to 30 mg/kg administered for 30 mins; assay type: organism-based; settings: in vivo, 0.5 h, dose 10-30 mg/kg
# [19] = Toxicity in C57BL/6 mouse assessed as improvement in cue memory at 10 to 30 mg/kg administered for 30 mins by Morris water maze test; assay type: organism-based; settings: in vivo, 0.5 h, dose 10-30 mg/kg
# [20] = Toxicity in C57BL/6 mouse assessed as improvement in learning and spatial memory at 30 mg/kg administered for 30 mins by hidden platform test; assay type: organism-based; settings: in vivo, 0.5 h
# [21] = Toxicity in C57BL/6 mouse assessed as decreased contextual memory retrieval; settings: in vivo
# Method in brief: (§2)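 Fear conditioning in wild-type and GPR68 KO C57BL/6J congenic mice. Training was 8 min: 3 pairings of a 30-s, 90 dB, 5 kHz tone with a 2-s, 0.6 mA foot shock. Context freezing scored at 24 h over 5 min; cue test at 48 h over 6 min. Freezing defined as no movement for 0.5 s. Compound 10 mg/kg in 10% Tween 80 or saline, 30 min before training. n=6–8 per group. Two-way ANOVA with Bonferroni post-hoc test.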
# [22] = species on record: Mus musculus; assay: […] activity against GPR68 knockout C57BL/6 mouse assessed as contextual memory retrieval; assay type: functional, organism-based; method in brief: as §2
# [23] = Toxicity in C57BL/6 mouse assessed as cued memory retrieval by Morris water maze test; settings: in vivo
# [24] = species on record: Mus musculus; assay: Antipsychotic activity against GPR68 knockout C57BL/6 mouse assessed as cued memory retrieval by Morris water maze test; assay type: functional, organism-based
# [25] = biological target: T2, G-protein coupled receptor 65 (Homo sapiens, UniProt Q8IYL9); assay: Antagonist activity against GPR65 (unknown origin) transfected in human HEK293T cells incubated for 15 mins by luminescence counter analysis; assay type: functional, cell-based; settings: filed as antagonist
# Method in brief: (§3)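 GloSensor split-luciferase cAMP assay. HEK293-T cells transiently co-transfected with GPR65 (wild type or the D153A, R187L, F242A or Y272A mutant) and GloSensor 7A reporter. Cells plated in DMEM with 1% dialyzed FBS for at least 6 h, then loaded with luciferin (4 mM, in drug buffer pH 8.4) for 90 min at 37°C. Compounds added at set pH in HBSS with 10 mM HEPES/10 mM MES, with TAPS for higher pH. Luminescence read after about 20 min at room temperature. Data normalized to buffer basal and fitted to a 4-parameter logistic.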
# [26] = biological target: T2, G-protein coupled receptor 65; assay: Antagonist activity against GPR65 (unknown origin) transfected in human HEK293T cells incubated for 15 mins in presence of BTB09089 by luminescence counter analysis; assay type: functional, cell-based; settings: filed as antagonist; method in brief: as §3
# T1 sequence (Q15743 whole entry): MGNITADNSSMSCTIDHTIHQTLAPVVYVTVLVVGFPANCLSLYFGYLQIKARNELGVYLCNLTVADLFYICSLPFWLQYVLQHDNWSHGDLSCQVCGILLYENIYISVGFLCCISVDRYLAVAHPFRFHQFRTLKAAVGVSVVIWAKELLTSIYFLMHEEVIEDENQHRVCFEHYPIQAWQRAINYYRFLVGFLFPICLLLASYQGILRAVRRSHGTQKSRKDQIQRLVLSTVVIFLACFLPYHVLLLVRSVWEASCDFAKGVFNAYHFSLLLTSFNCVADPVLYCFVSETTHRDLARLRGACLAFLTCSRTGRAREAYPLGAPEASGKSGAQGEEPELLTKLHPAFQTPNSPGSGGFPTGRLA
# Chain of C-X-C chemokine receptor type 4 (Homo sapiens) (P61073 whole entry): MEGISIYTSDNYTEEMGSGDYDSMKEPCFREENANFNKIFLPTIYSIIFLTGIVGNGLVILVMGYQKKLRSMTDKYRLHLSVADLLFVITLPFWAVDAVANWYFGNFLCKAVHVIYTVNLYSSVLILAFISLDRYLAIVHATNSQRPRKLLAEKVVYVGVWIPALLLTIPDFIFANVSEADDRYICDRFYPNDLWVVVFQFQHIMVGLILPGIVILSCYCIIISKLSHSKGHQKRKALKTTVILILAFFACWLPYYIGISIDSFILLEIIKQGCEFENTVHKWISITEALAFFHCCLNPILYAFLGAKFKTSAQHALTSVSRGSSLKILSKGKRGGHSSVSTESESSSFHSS
# T2 sequence (Q8IYL9 whole entry): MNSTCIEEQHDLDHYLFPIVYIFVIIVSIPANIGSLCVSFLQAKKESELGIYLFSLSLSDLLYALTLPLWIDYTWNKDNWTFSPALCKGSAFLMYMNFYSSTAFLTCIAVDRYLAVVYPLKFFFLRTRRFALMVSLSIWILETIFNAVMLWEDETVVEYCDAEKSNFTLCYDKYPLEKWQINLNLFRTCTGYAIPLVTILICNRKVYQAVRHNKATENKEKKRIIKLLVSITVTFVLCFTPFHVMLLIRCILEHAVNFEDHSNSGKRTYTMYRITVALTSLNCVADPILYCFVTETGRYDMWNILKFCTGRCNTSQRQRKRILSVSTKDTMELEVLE
smiles,measurement,setting,value
Nc1nc(NCc2ccccc2)nc(-c2cccc(CO)c2)n1 [ZINC32547799],Emax,[1],1.33%
same,Emax at 10 µM,[2],1.38%
same,Emax at 10 µM,[3],1.21%
same,Emax at 10 µM,[4],1.36%
same,Emax at 10 µM,[5],1.35%
same,Emax at 10 µM,[6],1.52%
same,EC50,[7],0.158 µM
same,EC50,[8],0.234 µM
same,EC50,[9],0.129 µM
same,EC50,[10],0.186 µM
same,EC50,[11],0.339 µM
same,Emax,[12],43.1%
same,EC50,[13],0.158 µM
same,Activity,[14],inactive
same,Activity,[15],inactive
same,Activity,[16],inactive
same,Activity,[17],Non-Toxic
same,Activity,[18],Non-Toxic
same,Activity,[19],Non-Toxic
same,Activity,[20],Toxic
same,Activity,[21],Non-Toxic
same,Activity,[22],inactive
same,Activity,[23],Non-Toxic
same,Activity,[24],inactive
Cc1nc(-c2ncccn2)sc1C(=O)O[C@@H](c1ccccc1)c1ccncc1,Activity,[25],Active
same,Activity,[26],Active
